Source: ChEMBL document CHEMBL1799942, “Design, synthesis and antifungal activities of novel 1,2,4-triazole derivatives” (2011)
≈ marks a conversion by molar mass, not a printed value.

What was measured:
Assay type in all cases: functional
[1] = tested on: Trichophyton rubrum; test: Antifungal activity against Trichophyton rubrum after 7 days by micro-broth dilution method; conditions: 168 h
How it was run: (§1)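 Broth microdilution following the NCCLS yeast reference method (M27-A2), run on clinical isolates of filamentous fungi. Compounds were dissolved in DMSO, serially diluted in growth medium, inoculated and incubated at 35 °C. Growth was read at 7 days. MIC80 is the first well with about 80% less growth than the drug-free well.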

[2] = tested on: Nannizzia gypsea; test: Antifungal activity against Microsporum gypseum after 7 days by micro-broth dilution method; conditions: 168 h; how it was run: as §1
[3] = Antifungal activity against Fonsecaea compacta by micro-broth dilution method; how it was run: as §1
[4] = tested on: Candida parapsilosis; test: Antifungal activity against Candida parapsilosis ATCC 0306392 by micro-broth dilution method; conditions: Lodderomyces parapsilosis
How it was run: (§2)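 Micro-broth dilution per NCCLS M27-A2. The C. parapsilosis strain is the ATCC 0306392 quality-control standard tested in each assay; the C. tropicalis strain is a clinical isolate. Compounds were in DMSO, serially diluted in growth medium, inoculated and incubated at 35 °C. MIC80 is the first well with about 80% growth reduction relative to the drug-free well.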

[5] = tested on: Candida albicans; test: Antifungal activity against Candida albicans ATCC Y0109 after 24 hrs by micro-broth dilution method; conditions: ATCC Y0109, 24 h
How it was run: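 Micro-broth dilution per NCCLS M27-A2 on the quality-control standard strain ATCC Y0109, included in each assay. Compounds were dissolved in DMSO, serially diluted in growth medium, inoculated and incubated at 35 °C, with growth read at 24 h. MIC80 is the first well showing roughly 80% growth reduction versus the drug-free well.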

[6] = tested on: Cryptococcus neoformans; test: Antifungal activity against Cryptococcus neoformans ATCC BLS108 after 72 hrs by micro-broth dilution method; conditions: ATCC BLS108, 72 h
How it was run: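 NCCLS M27-A2 microdilution on the ATCC BLS108 quality-control strain, tested in every assay. Compounds were taken up in DMSO, serially diluted in growth medium, inoculated and incubated at 35 °C. Growth was scored at 72 h. MIC80 is the first well with about 80% lower growth than the drug-free control well.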

[7] = tested on: Candida tropicalis; test: Antifungal activity against Candida tropicalis by micro-broth dilution method; how it was run: as §2
[8] = tested on: Aspergillus fumigatus; test: Antifungal activity against Aspergillus fumigatus after 7 days by micro-broth dilution method; conditions: 168 h; how it was run: as §1

Row | MIC80 [1] [µg/mL] | MIC80 [2] [µg/mL] | MIC80 [3] [µg/mL] | MIC80 [4] [µg/mL] | MIC80 [5] [µg/mL] | MIC80 [6] [µg/mL] | MIC80 [7] [µg/mL] | MIC80 [8] [µg/mL] | Compound
1 | 0.0039 (≈ 0.00716 µM) | 0.0039 (≈ 0.00716 µM) | 0.0156 (≈ 0.0286 µM) | 0.0039 (≈ 0.00716 µM) | 64 (≈ 117 µM) | 0.0156 (≈ 0.0286 µM) | 0.0039 (≈ 0.00716 µM) | 1 (≈ 1.84 µM) | O=C(Nc1ccc(N2CCN(CC(O)(Cn3cncn3)c3ccc(F)cc3F)CC2)c(F)c1)C(F)(F)Cl (racemic)
2 | 0.0156 (≈ 0.0295 µM) | > 64 | 0.25 (≈ 0.473 µM) | 0.0039 (≈ 0.00738 µM) | 0.0156 (≈ 0.0295 µM) | 0.0625 (≈ 0.118 µM) | 0.0039 (≈ 0.00738 µM) | 1 (≈ 1.89 µM) | O=C(Nc1ccc(N2CCN(CC(O)(Cn3cncn3)c3ccc(F)cc3F)CC2)c(F)c1)C(F)(F)F (racemic)
3 | 0.0625 (≈ 0.128 µM) | 0.25 (≈ 0.512 µM) | 1 (≈ 2.05 µM) | 0.0625 (≈ 0.128 µM) | 0.0625 (≈ 0.128 µM) | 1 (≈ 2.05 µM) | 0.0625 (≈ 0.128 µM) | 4 (≈ 8.19 µM) | CCC(=O)Nc1ccc(N2CCN(CC(O)(Cn3cncn3)c3ccc(F)cc3F)CC2)c(F)c1 (racemic)
4 | 0.0156 (≈ 0.031 µM) | 0.0156 (≈ 0.031 µM) | 0.25 (≈ 0.497 µM) | 0.0156 (≈ 0.031 µM) | 0.0156 (≈ 0.031 µM) | 0.25 (≈ 0.497 µM) | 0.0156 (≈ 0.031 µM) | 1 (≈ 1.99 µM) | CCCC(=O)Nc1ccc(N2CCN(CC(O)(Cn3cncn3)c3ccc(F)cc3F)CC2)c(F)c1 (racemic)
5 | 0.0625 (≈ 0.124 µM) | 0.0625 (≈ 0.124 µM) | 1 (≈ 1.99 µM) | 0.25 (≈ 0.497 µM) | 0.0625 (≈ 0.124 µM) | 16 (≈ 31.8 µM) | 4 (≈ 7.96 µM) | > 64 | CC(C)C(=O)Nc1ccc(N2CCN(CC(O)(Cn3cncn3)c3ccc(F)cc3F)CC2)c(F)c1 (racemic)
6 | 0.25 (≈ 0.484 µM) | 0.25 (≈ 0.484 µM) | 1 (≈ 1.94 µM) | 0.25 (≈ 0.484 µM) | 0.0156 (≈ 0.0302 µM) | 1 (≈ 1.94 µM) | 0.25 (≈ 0.484 µM) | 1 (≈ 1.94 µM) | CCCCC(=O)Nc1ccc(N2CCN(CC(O)(Cn3cncn3)c3ccc(F)cc3F)CC2)c(F)c1 (racemic)
7 | 0.0156 (≈ 0.0302 µM) | 0.0156 (≈ 0.0302 µM) | 0.0625 (≈ 0.121 µM) | 0.0156 (≈ 0.0302 µM) | 0.0156 (≈ 0.0302 µM) | 0.25 (≈ 0.484 µM) | 0.0156 (≈ 0.0302 µM) | 64 (≈ 124 µM) | CC(C)(C)C(=O)Nc1ccc(N2CCN(CC(O)(Cn3cncn3)c3ccc(F)cc3F)CC2)c(F)c1 (racemic)
8 | 0.0156 (≈ 0.0294 µM) | 0.25 (≈ 0.471 µM) | 0.25 (≈ 0.471 µM) | 0.25 (≈ 0.471 µM) | 0.0039 (≈ 0.00735 µM) | 0.0625 (≈ 0.118 µM) | 0.0625 (≈ 0.118 µM) | 1 (≈ 1.88 µM) | CCCCCC(=O)Nc1ccc(N2CCN(CC(O)(Cn3cncn3)c3ccc(F)cc3F)CC2)c(F)c1 (racemic)
9 | 0.0625 (≈ 0.127 µM) | 0.0625 (≈ 0.127 µM) | 0.0625 (≈ 0.127 µM) | 0.0156 (≈ 0.0318 µM) | 0.0039 (≈ 0.00794 µM) | 0.25 (≈ 0.509 µM) | 0.0156 (≈ 0.0318 µM) | 4 (≈ 8.15 µM) | O=C(CCl)Nc1ccc(N2CCN(CC(O)(Cn3cncn3)c3ccc(F)cc3F)CC2)cc1 (racemic)
10 | 0.0156 (≈ 0.0296 µM) | 0.0039 (≈ 0.0074 µM) | 0.0625 (≈ 0.119 µM) | 0.0039 (≈ 0.0074 µM) | 0.00097 (≈ 0.00184 µM) | 0.0625 (≈ 0.119 µM) | 0.0039 (≈ 0.0074 µM) | 1 (≈ 1.9 µM) | O=C(Nc1ccc(N2CCN(CC(O)(Cn3cncn3)c3ccc(F)cc3F)CC2)cc1)C(F)(F)Cl (racemic)
11 | 0.0156 (≈ 0.0306 µM) | 0.0039 (≈ 0.00764 µM) | 0.0156 (≈ 0.0306 µM) | 0.0039 (≈ 0.00764 µM) | 0.00097 (≈ 0.0019 µM) | 0.0156 (≈ 0.0306 µM) | 0.00097 (≈ 0.0019 µM) | 1 (≈ 1.96 µM) | O=C(Nc1ccc(N2CCN(CC(O)(Cn3cncn3)c3ccc(F)cc3F)CC2)cc1)C(F)(F)F (racemic)
12 | 0.0625 (≈ 0.133 µM) | 0.25 (≈ 0.531 µM) | 0.25 (≈ 0.531 µM) | 0.0156 (≈ 0.0332 µM) | 0.0156 (≈ 0.0332 µM) | 1 (≈ 2.13 µM) | 0.0156 (≈ 0.0332 µM) | 4 (≈ 8.5 µM) | CCC(=O)Nc1ccc(N2CCN(CC(O)(Cn3cncn3)c3ccc(F)cc3F)CC2)cc1 (racemic)
